The target of one assay is T1, Af2Sir2 (Archaeoglobus fulgidus, UniProt O30124).
T1 sequence (O30124 1-253): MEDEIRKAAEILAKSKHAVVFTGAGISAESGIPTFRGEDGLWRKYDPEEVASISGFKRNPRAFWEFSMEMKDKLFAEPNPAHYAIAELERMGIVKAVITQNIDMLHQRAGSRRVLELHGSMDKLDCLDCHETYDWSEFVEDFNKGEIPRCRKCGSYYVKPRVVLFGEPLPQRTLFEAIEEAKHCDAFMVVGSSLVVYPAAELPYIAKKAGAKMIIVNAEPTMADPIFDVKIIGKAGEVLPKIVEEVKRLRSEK
Put plainly: Inhibition of sirtuin-catalyzed deacetylation, Af2Sir2. It counts as biochemical.

A further assay addresses Yeast Sir2 (Saccharomyces cerevisiae, UniProt P06700). Put plainly: Inhibition of sirtuin-catalyzed deacetylation, yeast Sir2. The format is biochemical.
Assay [1] addresses T2, SirT1 (Homo sapiens, UniProt Q96EB6).
T2 sequence (Q96EB6 1-747): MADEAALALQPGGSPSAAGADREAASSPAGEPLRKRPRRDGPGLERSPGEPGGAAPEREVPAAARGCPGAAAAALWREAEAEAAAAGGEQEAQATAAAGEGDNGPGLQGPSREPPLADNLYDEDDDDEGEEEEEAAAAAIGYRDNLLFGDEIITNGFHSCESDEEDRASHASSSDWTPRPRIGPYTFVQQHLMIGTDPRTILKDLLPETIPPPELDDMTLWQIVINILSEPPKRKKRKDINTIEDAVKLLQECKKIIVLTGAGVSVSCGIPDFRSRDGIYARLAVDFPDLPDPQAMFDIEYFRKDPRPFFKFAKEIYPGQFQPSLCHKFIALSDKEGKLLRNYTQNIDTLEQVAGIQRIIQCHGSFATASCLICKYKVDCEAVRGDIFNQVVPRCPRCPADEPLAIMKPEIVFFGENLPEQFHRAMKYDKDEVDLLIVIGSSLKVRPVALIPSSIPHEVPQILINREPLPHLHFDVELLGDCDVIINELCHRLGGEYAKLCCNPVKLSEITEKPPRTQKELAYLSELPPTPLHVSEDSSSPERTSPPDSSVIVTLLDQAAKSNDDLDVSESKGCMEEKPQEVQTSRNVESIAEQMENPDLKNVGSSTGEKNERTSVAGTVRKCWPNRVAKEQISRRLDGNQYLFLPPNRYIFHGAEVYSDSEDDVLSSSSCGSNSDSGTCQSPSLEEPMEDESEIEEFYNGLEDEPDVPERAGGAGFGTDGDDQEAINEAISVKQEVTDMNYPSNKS
Put plainly: Inhibition of sirtuin-catalyzed deacetylation, SirT1. The format is biochemical. Put shortly: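 Purified SirT1 was incubated with NAD+, the test compound and an acetylated peptide substrate at 37 °C for 30–60 min. Activity was expressed as percent remaining, with uninhibited set at 100%, and plotted against log[test compound] in nM. IC50 came from a fit to v(%) = v(%)I − [v(%)I(10^x)/(10^x + IC50)].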

The target of the next assay is T3, SirT2 (Homo sapiens, UniProt Q8IXJ6).
T3 sequence (Q8IXJ6 1-389): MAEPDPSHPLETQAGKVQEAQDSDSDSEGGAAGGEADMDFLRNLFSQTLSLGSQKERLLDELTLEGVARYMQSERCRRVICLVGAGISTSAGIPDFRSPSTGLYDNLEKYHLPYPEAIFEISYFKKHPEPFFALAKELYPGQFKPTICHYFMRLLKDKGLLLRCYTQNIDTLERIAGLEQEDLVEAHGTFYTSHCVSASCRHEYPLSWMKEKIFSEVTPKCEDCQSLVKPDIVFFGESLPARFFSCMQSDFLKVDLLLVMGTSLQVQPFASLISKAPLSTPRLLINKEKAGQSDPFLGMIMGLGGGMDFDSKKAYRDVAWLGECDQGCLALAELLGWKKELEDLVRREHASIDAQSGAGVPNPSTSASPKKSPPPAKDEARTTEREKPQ
The experiment in a line: Inhibition of sirtuin-catalyzed deacetylation, SirT2. The format is biochemical.

For assay [2], the target named is T2, SirT1. Conditions: NAD+ as substrate on SIRT1; cited from earlier work.

Each structure is given as a SMILES string.

Chain of Yeast Sir2 (P06700 whole entry): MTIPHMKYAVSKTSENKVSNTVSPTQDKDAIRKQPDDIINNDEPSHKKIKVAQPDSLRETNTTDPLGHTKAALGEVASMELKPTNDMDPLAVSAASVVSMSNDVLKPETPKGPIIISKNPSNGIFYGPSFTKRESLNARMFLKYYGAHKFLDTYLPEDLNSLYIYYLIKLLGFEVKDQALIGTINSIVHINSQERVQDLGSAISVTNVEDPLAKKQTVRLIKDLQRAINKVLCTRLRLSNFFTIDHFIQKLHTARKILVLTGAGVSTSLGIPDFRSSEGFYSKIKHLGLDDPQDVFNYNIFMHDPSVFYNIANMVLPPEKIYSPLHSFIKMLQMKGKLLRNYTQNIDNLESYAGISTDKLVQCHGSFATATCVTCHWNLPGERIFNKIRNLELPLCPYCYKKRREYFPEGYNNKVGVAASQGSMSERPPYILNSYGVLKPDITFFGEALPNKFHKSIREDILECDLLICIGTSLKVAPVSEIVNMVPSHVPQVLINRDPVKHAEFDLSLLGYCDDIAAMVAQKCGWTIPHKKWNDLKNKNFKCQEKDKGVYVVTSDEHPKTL

The IC50 is the concentration needed to halve the response being measured. The Ki is the dissociation constant of the complex between target and ligand, obtained from inhibition or displacement. A higher Ki goes with weaker binding. Turning to `COC(=O)[C@H](C)NC(=O)[C@H](C)NC(=O)[C@H](CCCCNC(C)=S)NC(=O)c1ccc([N+](=O)[O-])cc1` [compound 1, N^α-4-nitrobenzoyl-N^ε-thioacetyl-lysinyl-alaninyl-alanine methyl ester], the IC50 against Af2Sir2 was 131 ± 26 µM; on Yeast Sir2 it was 19.5 ± 5.8 µM; at SirT1 [1] it was 6.5 ± 1 µM; against SirT2, 13.1 ± 0.54 µM. Also, on SirT1 [1], the inhibitory constant (Ki) was found to be 0.611 µM.

Usually Km stands for the substrate concentration at which the rate is half of its maximum. `NC(=O)c1ccc[n+]([C@@H]2O[C@H](COP(=O)([O-])OP(=O)(O)OC[C@H]3O[C@@H](n4cnc5c(N)ncnc54)[C@H](O)[C@@H]3O)[C@@H](O)[C@H]2O)c1` [NAD^+]: on SirT1 [2], the Km is 165 µM.

The values are drawn from paper PMC3135177 (Organic & biomolecular chemistry, 2010).
